Published values of several laboratories.
Compare with care: the assays were run in different laboratories.
Target: Discoidin domain-containing receptor 2 (DDR2, Homo sapiens, UniProt Q16832)
Sequence (Q16832 22-855, as in one of the studies): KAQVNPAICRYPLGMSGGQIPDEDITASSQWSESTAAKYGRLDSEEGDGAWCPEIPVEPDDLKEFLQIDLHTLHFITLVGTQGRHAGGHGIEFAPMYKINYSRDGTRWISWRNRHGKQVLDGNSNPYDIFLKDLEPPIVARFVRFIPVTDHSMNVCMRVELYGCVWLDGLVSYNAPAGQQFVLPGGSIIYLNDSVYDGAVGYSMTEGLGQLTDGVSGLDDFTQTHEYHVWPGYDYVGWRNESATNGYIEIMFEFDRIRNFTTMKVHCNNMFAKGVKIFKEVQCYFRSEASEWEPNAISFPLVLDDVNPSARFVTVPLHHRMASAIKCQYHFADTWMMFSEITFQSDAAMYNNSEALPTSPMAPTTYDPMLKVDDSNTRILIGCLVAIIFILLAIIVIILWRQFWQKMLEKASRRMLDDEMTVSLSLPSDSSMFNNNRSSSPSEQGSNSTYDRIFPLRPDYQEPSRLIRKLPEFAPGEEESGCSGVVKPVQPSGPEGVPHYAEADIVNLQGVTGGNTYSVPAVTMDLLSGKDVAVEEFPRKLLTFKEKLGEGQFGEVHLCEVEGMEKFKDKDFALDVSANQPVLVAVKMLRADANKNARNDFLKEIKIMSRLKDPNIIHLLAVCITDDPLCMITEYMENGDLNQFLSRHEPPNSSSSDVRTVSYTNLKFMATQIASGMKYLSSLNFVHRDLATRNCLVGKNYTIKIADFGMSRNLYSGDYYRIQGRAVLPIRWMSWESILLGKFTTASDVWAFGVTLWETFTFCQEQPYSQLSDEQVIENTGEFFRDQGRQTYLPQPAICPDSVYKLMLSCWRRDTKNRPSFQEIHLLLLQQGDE

SMILES	test	conditions	measurement	result
Cn1cc(-c2cccc(N3CCc4c(sc5c4CC(C)(C)C5)C3=O)c2CO)cc(Nc2ccncn2)c1=O	enzyme activity, inhibitor	1 µM	inhibition	1%
C#Cc1n[nH]c2c(-c3cn([C@@H](C)c4ccccc4)c(=O)[nH]c3=O)cc(F)cc12	enzyme activity, inhibitor	0.1 µM	inhibition	-1.1%
N#CC1(c2ccccn2)CCN(Cc2cc(C(=O)O)c(=O)n3ccccc23)CC1	cell-free assay, competition with immobilised ligand	1 µM	remaining binding	100%
O=c1[nH]c2ccccc2n1C1CCN(Cc2ccc(-c3[nH]c4cc5ncnc5cc4nc3-c3ccccc3)cc2)CC1	cell-free assay	0.5 µM	remaining signal	99.2%
C#Cc1n[nH]c2c(-c3cn([C@@H](C)c4ccccn4)c(=O)[nH]c3=O)cc(F)cc12	enzyme activity, inhibitor	0.1 µM	inhibition	0.9%
Cc1nn(C)cc1-c1nc2c(N3CCN(Cc4ccc(Cl)cc4)CC3)c(Cl)cnc2[nH]1	binding, competition with immobilised ligand	1 µM	remaining binding	96%
Cn1cc(-c2cc(F)cc(N3CCn4c(cc5c4CCCC5)C3=O)c2CO)cc(Nc2ccc(N3CCN(C4COC4)CC3)cn2)c1=O	enzyme activity, inhibitor	0.1 µM	inhibition	-7%
CC(C)(C)c1cc(C=C(C#N)C#N)cc(Br)c1O	enzyme activity, inhibitor	0.5 µM	remaining activity	105%
Cn1cncc1[C@@](O)(COc1ccc(C#N)cc1-c1ccc(OC(F)(F)F)cc1)c1ccc(C#N)cc1	cell-free assay, competition with immobilised ligand	1 µM	remaining binding	95%
COc1ncccc1-c1cnn2ccc(N3CCN(C(=O)OC(C)C)CC3)nc12	binding, competition with immobilised ligand	1 µM	remaining binding	36%
COc1cc(Nc2ncc(F)c(Nc3ccc4c(n3)NC(=O)C(C)(C)O4)n2)cc(OC)c1OC	binding, competition with immobilised ligand	10 µM	inhibition	86%
Nc1ncc(-c2nc(N3CCOCC3)nc(N3CCOCC3)n2)c(C(F)F)n1	cell-free assay, competition with immobilised ligand	10 µM	remaining binding	57%
